Sampled rows, rich in hits. Any-hit rate of the full collection: about 2.7%.
NR2E3 ag-1 – agonists of human NR2E3 nuclear receptor | inhibition of corepressor binding, % at 3.98 µM | CHO-S Gal4-NCOR/VP16-NR2E3 two-hybrid, luciferase | Q9Y5X4 | hit rate 0.35% among 360,000;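 active = inhibition above the mean of all tested compounds plus 3 SD, cut at about 70% in these data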;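 also: 0% = DMSO with NR2E3 transfected cells and 100% = cells lacking NR2E3 construct; higher means lower luciferase signal from less NR2E3 corepressor binding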
NR2E3 ag-2 – activates human photoreceptor nuclear receptor NR2E3; GST-NR2E3/biotin-RetCOR TR-FRET, 1536-well; inhibition of corepressor binding, % at 4.78 µM; hit rate 0.12% among 320,000;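 active = percent inhibition above the cutoff of mean plus 3 SD of all tested compounds, set per screening campaign, cut at about 20% in these data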;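 also: 0% = DMSO wells and 100% = biotin wells as full block of FRET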
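Test system: GST-NR2E3 and biotin-RetCOR proteins | Quantity: 1.35 nM GST-tagged NR2E3 final | Medium: Tris pH 7.5 | Also added: 7 nM biotin-RetCOR | Dosing: Compound at 4.8 µM, single dose | Timing: 5 h at 4 °C | Detection: Time-resolved FRET | Read-out basis: Percent inhibition | Benchmarks: Biotin wells as high control, 0.6% DMSO wells as low control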
MC4R barr agon – agonists of human melanocortin 4 receptor (MC4R) beta-arrestin | activation, % at 8.9 µM | hit rate 0.98% among 360,000 | U2OS MC4R beta-arrestin complementation, luminescence; percent of melanotan II response, DMSO zero | P32245;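 active = activation above a per-plate cutoff, the mean activation of sample wells on that plate plus 3 SD, cut at about 8% in these data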
Rev-erbA mod – modulators of human Rev-erb alpha DNA binding. P20393. Rev-erbα–FITC-DNA binding, fluorescence polarization, 90 min. activity, % at 10 µM. hit rate 0.79% among 370,000. AID 1259318;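 active = activity above about 14%, limit read from the data; passing the limit was not always enough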;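 also: 0% = DMSO wells with 35 nM protein and 100% = DMSO wells with 750 nM protein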
Target sequence (P20393 whole entry, looked up): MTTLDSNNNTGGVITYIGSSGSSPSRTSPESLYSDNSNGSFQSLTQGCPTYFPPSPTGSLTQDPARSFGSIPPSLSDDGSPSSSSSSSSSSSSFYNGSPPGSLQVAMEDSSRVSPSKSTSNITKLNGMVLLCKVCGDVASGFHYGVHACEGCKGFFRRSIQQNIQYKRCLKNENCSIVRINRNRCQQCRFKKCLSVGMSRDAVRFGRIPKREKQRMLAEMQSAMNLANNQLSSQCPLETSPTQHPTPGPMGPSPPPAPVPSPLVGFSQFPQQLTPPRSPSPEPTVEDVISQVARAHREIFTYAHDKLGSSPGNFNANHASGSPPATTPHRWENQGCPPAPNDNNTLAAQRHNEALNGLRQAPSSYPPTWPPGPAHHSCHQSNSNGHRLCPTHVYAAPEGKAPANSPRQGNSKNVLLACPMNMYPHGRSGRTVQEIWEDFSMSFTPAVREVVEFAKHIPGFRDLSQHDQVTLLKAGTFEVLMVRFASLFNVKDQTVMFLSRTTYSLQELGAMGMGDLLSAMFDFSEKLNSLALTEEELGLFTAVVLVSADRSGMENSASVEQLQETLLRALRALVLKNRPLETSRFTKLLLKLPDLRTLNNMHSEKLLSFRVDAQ
PG9 Ab binder – small molecules binding HIV-1 gp120 antibody PG9; hit rate 0.43% among 360,000; TR-FRET gp120-PG9 antibody binding; inhibition, % at 6.7 µM; in the data active = inhibition above about 8.5%
MC4R antag cAMP – antagonists of human melanocortin 4 receptor (MC4R); P32245; MC4R-expressing cells, MTII-stimulated cAMP, LANCE TR-FRET; inhibition, % at 6.5 µM; hit rate 0.48% among 360,000; AID 540295;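 active = inhibition above its plate's cutoff, the mean of tested wells on that plate plus 3 SD, cut at about 29% in these data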;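 also: 0% = Melanotan II alone and 100% = Melanotan II plus saturating MCL0020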
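Assay system: U2OS cells stably expressing human melanocortin 4 receptor (MC4R) / Dosing: 6.5 µM / Timing: compound 30 min, challenge 1 h, detection 1 h / Measured by: Eu-cAMP/anti-cAMP TR-FRET, emission 671 nm / Replicates: singlicate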
NR1D1 mod conf – Rev-erb alpha (human) modulation, hit confirmation. shares compounds with Rev-erbA mod. Rev-erb alpha FITC-DNA binding, fluorescence polarization, 90 min. activation, % at 25 µM. hit rate 61% among 3,000. AID 1259319;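 active = activation at or above a set limit, or at least 3 SD above the negative control mean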;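 also: 0% = 35 nM protein with DMSO and 100% = 750 nM protein high control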
* marks the source's active call; other numbers are inactive results.

`CCCN1C(=O)/C(=C/C=C2\N(CC)c3ccccc3C2(C)C)SC1=S` gave NR2E3 ag-1 -34.1, NR2E3 ag-2 4.6, MC4R barr agon -2.7, Rev-erbA mod 47.1*, PG9 Ab binder 0.1, MC4R antag cAMP 0.9 and NR1D1 mod conf 43.2*.
`CCN(C[C@H]1N[C@@](C)(C(=O)OC)[C@H]2C(=O)N(C)C(=O)[C@@H]12)S(=O)(=O)c1ccc(OC(F)(F)F)cc1` gave NR2E3 ag-1 -14.5, MC4R barr agon -0.9, Rev-erbA mod 0.4, PG9 Ab binder 0.0 and MC4R antag cAMP 8.0.
CC(C)(C)OC(=O)NCCCCC1=CC2=CC(=O)C(C)(OC(=O)c3ccco3)C(=O)C2=CO1 (centres undefined) was read as NR2E3 ag-2 9.8.
`CCc1cc2c(C)ccc(C)c2nc1SCC(=O)Nc1cc(C)on1` gave NR2E3 ag-1 -17.5, NR2E3 ag-2 6.8, MC4R barr agon -0.8, Rev-erbA mod 23.9*, PG9 Ab binder 2.9, MC4R antag cAMP 3.6 and NR1D1 mod conf 8.1.
For Cc1ccc(OCC(=O)O/N=C(\N)c2ccccn2)cc1C the results were NR2E3 ag-1 -98.9, NR2E3 ag-2 0.6, MC4R barr agon -2.0, Rev-erbA mod -6.9, PG9 Ab binder -2.4 and MC4R antag cAMP -3.5.
`CCc1nnc(NC(=O)CSc2ncnc3c2oc2ccccc23)s1` gave NR2E3 ag-1 -19.4, NR2E3 ag-2 4.1, MC4R barr agon -1.2, Rev-erbA mod 98.0*, PG9 Ab binder -2.7, MC4R antag cAMP 5.3 and NR1D1 mod conf 20.5*.
For CN(C)CCNc1ccc2ncn3c4ccc(O)cc4c(=O)c1c23 the results were NR2E3 ag-1 -2.4, MC4R barr agon -0.9, Rev-erbA mod 19.8*, PG9 Ab binder -23.4, MC4R antag cAMP -27.9 and NR1D1 mod conf 24.0*.
`O=[N+]([O-])c1cnc(Sc2ccncn2)c([N+](=O)[O-])c1` gave NR2E3 ag-1 -6.6, MC4R barr agon -0.5, Rev-erbA mod -0.7, PG9 Ab binder -1.1 and MC4R antag cAMP 14.5.
For CCOC(=O)/C(C#N)=C\C=C1C=CN(C)C=C1 the results were NR2E3 ag-1 -73.1, NR2E3 ag-2 -18.3, MC4R barr agon 0.4, Rev-erbA mod 30.9*, PG9 Ab binder -24.8, MC4R antag cAMP -26.5 and NR1D1 mod conf 28.3*.
CCOc1ccccc1NC(=O)CSc1ncnc2c1oc1ccccc12 was read as NR2E3 ag-1 10.7, NR2E3 ag-2 7.4, MC4R barr agon -1.5, Rev-erbA mod active, PG9 Ab binder -1.9, MC4R antag cAMP -3.4 and NR1D1 mod conf active.
CCOC(=O)c1sc(NC(=O)c2ccccc2OC)nc1C was read as NR2E3 ag-1 -31.9, NR2E3 ag-2 5.5, MC4R barr agon 5.4, Rev-erbA mod 40.5*, PG9 Ab binder -0.7, MC4R antag cAMP 8.3 and NR1D1 mod conf 23.2*.
For Cc1cc(NS(=O)(=O)c2ccc(NC(=O)CSc3nnc(-c4cccnc4)n3-c3ccccc3)cc2)nc(C)n1 the results were Rev-erbA mod 1.4.
Screening O=C(CN1C(=O)c2cccc3cccc1c23)N1CCN(c2ccccc2)CC1 returned NR2E3 ag-1 -10.6, NR2E3 ag-2 2.0, MC4R barr agon -1.6, Rev-erbA mod 17.3, PG9 Ab binder 1.3 and MC4R antag cAMP -0.5.
`O=[N+]([O-])c1ccc(Oc2cccc(F)c2)c2ccncc12` gave NR2E3 ag-1 -29.8, NR2E3 ag-2 0.4, MC4R barr agon 2.9, Rev-erbA mod 13.8*, PG9 Ab binder -0.7, MC4R antag cAMP 9.8 and NR1D1 mod conf 9.0.
Screening Cc1nnc(NC(=O)c2oc3c(ccc4ccccc43)c2C)s1 returned NR2E3 ag-1 -13.5, NR2E3 ag-2 4.4, MC4R barr agon 3.2, Rev-erbA mod 38.7*, PG9 Ab binder 0.8, MC4R antag cAMP -2.2 and NR1D1 mod conf 28.5*.
Screening O=c1c2sc3nc(N4CCOCC4)c4c(c3c2ncn1C(c1ccccc1)c1ccccc1)CCCC4 returned NR2E3 ag-1 0.2, MC4R barr agon 0.0, Rev-erbA mod 29.6*, PG9 Ab binder 1.0, MC4R antag cAMP 9.1 and NR1D1 mod conf 26.8*.
Cc1ccccc1C(=O)NC(=S)NCC1CCCO1 (centres undefined) was read as NR2E3 ag-1 -13.2, NR2E3 ag-2 2.4, MC4R barr agon 1.2, Rev-erbA mod -3.3, PG9 Ab binder -1.8 and MC4R antag cAMP 13.6.
Screening CCN(CC(=O)Nc1ccccc1C(F)(F)F)C(=O)CCc1nc2sc3c(c2c(=O)[nH]1)CCCC3 returned NR2E3 ag-1 -8.1, NR2E3 ag-2 0.3, MC4R barr agon -1.5, Rev-erbA mod 20.3*, PG9 Ab binder 5.2, MC4R antag cAMP -0.2 and NR1D1 mod conf 0.1.
For COC(=O)[C@@]12C[C@@H](CC(=O)N3CCN(C(=O)c4ccco4)CC3)C(=O)N(Cc3cccc4ccccc34)C1=CCC(C)(C)C2 the results were Rev-erbA mod 8.4 and PG9 Ab binder -0.8.
For Cc1ccc(Nc2nc(N)c([N+](=O)[O-])c(N3CCC(C)CC3)n2)cc1C the results were NR2E3 ag-1 -14.1, NR2E3 ag-2 -0.1, MC4R barr agon 0.8, Rev-erbA mod -2.9, PG9 Ab binder -1.4 and MC4R antag cAMP -4.3.
`Cc1ccc(NC(=S)c2nc3ccccc3s2)cc1` gave NR2E3 ag-1 15.8, NR2E3 ag-2 1.0, MC4R barr agon 4.5, Rev-erbA mod -1.7, PG9 Ab binder -1.0 and MC4R antag cAMP 3.3.
`O=C(CN(Cc1ccc(Br)cc1)S(=O)(=O)c1ccccc1)NCc1cccnc1` gave NR2E3 ag-1 -19.4, NR2E3 ag-2 0.4, MC4R barr agon 0.6, Rev-erbA mod -6.8, PG9 Ab binder 0.5 and MC4R antag cAMP 8.7.
CC(C)(C)OC(=O)[C@H](Cc1ccccc1)NC(=O)c1ncn2c1c(=O)[nH]c1ccc(Br)cc12 was read as NR2E3 ag-1 -3.6, MC4R barr agon 6.0, Rev-erbA mod 168.3*, PG9 Ab binder 8.5, MC4R antag cAMP 3.2 and NR1D1 mod conf -2.8.
Screening O=C(CSc1nnc(-c2ccccn2)n1-c1ccc(Cl)cc1)Nc1cccc2ccccc12 returned Rev-erbA mod -2.6.
CN1CCN(c2ccccc2NC(=O)c2ccc(N3CCCC3)c([N+](=O)[O-])c2)CC1 was read as NR2E3 ag-1 -31.7, NR2E3 ag-2 -2.2, MC4R barr agon -2.0, Rev-erbA mod 16.1*, PG9 Ab binder 0.2, MC4R antag cAMP -0.9 and NR1D1 mod conf 8.8.
